pIC50: −log10 of the molar value. Where “and” joins values, the source holds several entries; their conditions need not be identical. Identical values can stand only once. Entries after “also recorded” stand apart in the source; their conditions may differ. Like-named read-outs stand apart in the source and are kept apart here. Each block holds one compound with its values, some of them ahead of it.
What was measured:
OXE receptor [1] = target: T1, OXE receptor (Homo sapiens, UniProt Q8TDS5); experiment: 5-oxo-ETE-induced calcium mobilization in indo-1-loaded neutrophils; assay type: cell-based; settings: for Effect on 5-oxo-ETE-induced calcium mobilization: compound 10 μM
T1 sequence (Q8TDS5 whole entry): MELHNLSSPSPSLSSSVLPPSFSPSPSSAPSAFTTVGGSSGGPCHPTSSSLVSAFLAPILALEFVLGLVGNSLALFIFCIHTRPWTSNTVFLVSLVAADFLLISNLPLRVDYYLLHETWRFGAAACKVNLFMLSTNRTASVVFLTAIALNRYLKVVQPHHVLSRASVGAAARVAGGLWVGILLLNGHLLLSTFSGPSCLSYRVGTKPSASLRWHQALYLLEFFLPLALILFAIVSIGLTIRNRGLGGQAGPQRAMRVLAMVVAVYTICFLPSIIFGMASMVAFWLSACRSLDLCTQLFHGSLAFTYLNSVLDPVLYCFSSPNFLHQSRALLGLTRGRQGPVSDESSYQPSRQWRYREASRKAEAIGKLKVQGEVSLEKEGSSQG

OXE receptor [2] = target: T1, OXE receptor; settings: cited from earlier work
OXE receptor [3] = settings: cited from earlier work
neutrophils = experiment: 5-oxo-ETE-induced actin polymerization in neutrophils; assay type: cell-based, human; settings: 5-oxo-ETE 10 nM
Method in brief: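 Unfractionated leukocytes came from healthy-donor blood by dextran sedimentation and hypotonic lysis. They were labelled with APC anti-CD49d (30 min, ice) and held at 5.5 × 10^6 cells/ml in PBS with Ca++ 1.8 mM and Mg++ 1 mM. Cells were preincubated 5 min at 37 °C with DMSO vehicle or test compound, then given 5-oxo-ETE (10 nM final) for 20 s. They were fixed in formaldehyde (8.5% final), permeabilised with lysophosphatidylcholine and stained overnight at 4 °C with NBD-phallacidin (0.3 μM final). F-actin was read by flow cytometry.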

eosinophils = experiment: 5-oxo-ETE-induced actin polymerization in eosinophils; assay type: cell-based, human; settings: 5-oxo-ETE 10 nM
OXE receptor [4] = target: T1, OXE receptor; settings: concentration of 30 μM; cited from earlier work
PAF = experiment: Selectivity: calcium mobilization in neutrophils in response to PAF; assay type: cell-based, human; settings: compound 10 μM; PAF 10 nM
Method in brief: (§1)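 Neutrophils were prepared by dextran sedimentation, Ficoll and hypotonic lysis, loaded with indo-1 AM, and placed in a stirred cuvette at 37 °C in PBS with Ca++ 1.8 mM and Mg++ 1 mM. Fluorescence was read at excitation 331 nm and emission 410 nm. Vehicle or test compound was added at baseline, 5-oxo-ETE (10 nM final) 2 min later, and the second agonist 2 min after that. Digitonin (0.1% final) followed 1 min later for maximal signal.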

IL-8 = experiment: Selectivity: calcium mobilization in neutrophils in response to IL-8; assay type: cell-based, human; settings: compound 10 μM; IL-8 10 nM
Method in brief: as §1

LTB4 = experiment: Selectivity: calcium mobilization in neutrophils in response to LTB4; assay type: cell-based, human; settings: compound 10 μM; LTB4 10 nM
Method in brief: as §1

[5] = Metabolism by rat liver homogenates in medium favoring β-oxidation; assay type: in vitro ADME; settings: medium containing ATP, CoA, L-carnitine and NAD+
[6] = Preliminary pharmacokinetic experiments in rats, oral administration; assay type: in vivo, rat; settings: unpublished data
fMLP = experiment: Selectivity: calcium mobilization in neutrophils in response to fMLP; assay type: cell-based, human; settings: compound 10 μM; fMLP 100 nM
Method in brief: as §1

[7] = Metabolism by rat liver homogenates in the presence of NADPH; assay type: in vitro ADME; settings: 20 μM, NADPH 1 mM, 60 min, 37 °C
Method in brief: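 Liver from male Sprague-Dawley rats was homogenised in ice-cold 0.25 M sucrose and spun at 600 × g for 10 min; the supernatant served as homogenate. It was incubated with test compound (20 μM) in phosphate buffer (pH 7.4, 50 mM final) with NADPH (1 mM final) for 60 min at 37 °C. Reactions were stopped with ice-cold MeOH. Products were analysed by reversed-phase C18 HPLC (22–42% acetonitrile gradient, 0.02% acetic acid) with photodiode-array UV detection.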

OXE receptor [8] = target: T1, OXE receptor; experiment: Agonist activity: calcium mobilization in neutrophils by the compound itself; assay type: cell-based
Method in brief: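 Neutrophils were isolated by dextran sedimentation, Ficoll centrifugation and hypotonic lysis, then loaded with indo-1 AM. In PBS with Ca++ 1.8 mM and Mg++ 1 mM (final, added 5 min before), cells sat in a stirred cuvette at 37 °C. Fluorescence was read at excitation 331 nm and emission 410 nm. After a stable baseline, DMSO vehicle or test compound was added, and 2 min later 5-oxo-ETE (10 nM final). Digitonin (0.1% final) gave maximal fluorescence.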

[9] = calcium mobilization, 5-oxo-ETE 10 nM

- Antagonist potency compared with 10 (OXE receptor [1]; [9]): small decrease in potency
SMILES: CCCCCc1cc2ccccc2n1C(=O)CCCC(=O)O [compound 9]

SMILES: CCCCC/C=C\C[C@H](O)/C=C/C=C/C=C/C(=O)CCCC(=O)O [8-trans-5-oxo-12-HETE]
- Agonist activity (calcium mobilization by the compound itself) (OXE receptor [2]): Neither compound mobilized intracellular calcium

- Antagonist potency compared with 27 (OXE receptor [1]; [9]): relatively little effect
SMILES: CCCCCCc1c(C)c2ccccc2n1C(=O)CC(C)CC(=O)O (stereo not shown) [compound 47, 5-(2-hexyl-3-methyl-1-H-indol-1-yl)-3-methyl-5-oxo-pentanoic acid]

- Antagonist potency compared with 27 (OXE receptor [1]; [9]): reduced potency by several fold
SMILES: CCCCCCc1cc2ccc(OC)cc2n1C(=O)CC(C)CC(=O)O (stereo not shown) [compound 36, 5-(2-hexyl-6-methoxy-1-H-indol-1-yl)-3-methyl-5-oxo-pentanoic acid]

- Reduction in antagonist potency relative to 10 (OXE receptor [1]; [9]): over 10 fold
SMILES: CCCCc1cc2ccccc2n1C(=O)CCCC(=O)O [compound 8]

- Effect on 5-oxo-ETE-induced calcium mobilization (OXE receptor [1]; 5-oxo-ETE 10 nM): modest antagonist effect
SMILES: CCCCCCc1[nH]c2ccccc2c1C(=O)CCCC(=O)O [compound 48, 5-(2-Hexyl-1H-indol-3-yl)-5-oxo-pentanoic acid]

- Antagonist potency compared with 48 (OXE receptor [1]; [9]): slightly increased potency
SMILES: CCCCCCc1c(C(=O)CCCC(=O)O)c2ccccc2n1C [compound 50, 5-(2-hexyl-1-methyl-1-H-indol-3-yl)-5-oxo-pentanoic acid]

- Antagonist potency compared with 27 (OXE receptor [1]; [9]): relatively little effect
SMILES: CCCCCCc1cc2cc(Cl)ccc2n1C(=O)CC(C)CC(=O)O (stereo not shown) [compound 41, 5-(5-chloro-2-hexyl-1-H-indol-1-yl)-3-methyl-5-oxo-pentanoic acid]

- Effect on 5-oxo-ETE-induced calcium mobilization (OXE receptor [1]; 5-oxo-ETE 10 nM): completely abolished
SMILES: CCCCCCc1cc2ccccc2n1C(=O)CCCC(=O)O [compound 10]

SMILES: CCCCC/C=C\CC(=O)/C=C/C=C\C/C=C\CCCC(=O)O [12-oxo-ETE]
- Activation of the OXE receptor (OXE receptor [3]): do not activate the OXE receptor

SMILES: CSc1nc2ccc3nc(NC(=O)C(c4ccccc4)c4ccccc4)sc3c2s1 [Gue1654, 7-(methylthio)-2-[(2,2-diphenylacetyl)amino]benzo[1,2-d:4,3-d′]bisthiazole]
- Times less potent than 53 and 34 in blocking actin polymerization in neutrophils (neutrophils): about 10 times
- Times less potent than 53 and 34 in blocking actin polymerization in eosinophils (eosinophils): about 10 times

SMILES: CCCCC/C=C\C/C=C\C/C=C\C=C\[C@@H](O)CCCC(=O)O [5-HETE, 5S-hydroxy-6E,8Z,11Z,14Z-eicosatetraenoic acid]
- Times less potent than 5-oxo-ETE (OXE receptor [3]): 100 times

- Antagonist potency compared with 10 (OXE receptor [1]; [9]): nearly eliminated antagonist activity
SMILES: CCCCCCc1cc2ccccc2n1C(=O)CCC(=O)O [compound 29, 4-(2-Hexyl-indol-1-yl)-4-oxo-butyric acid]

- Increase in antagonist potency relative to 27 (OXE receptor [1]; [9]): approximately 3 fold
SMILES: CCCCCCc1cc2ccc(Br)cc2n1C(=O)CC(C)CC(=O)O (stereo not shown) [compound 35, 5-(6-bromo-2-hexyl-1-H-indol-1-yl)-3-methyl-5-oxo-pentanoic acid]

SMILES: O=C(O)CCCC(=O)n1ccc2ccccc21 [1(5-oxovalerate)indole]
- Antagonist activity (OXE receptor [4]): no detectable activity

- Antagonist potency compared with 53 (OXE receptor [1]; [9]): equipotent
SMILES: CCCCCCc1c(C(=O)CC(C)CC(=O)O)c2cc(Br)ccc2n1C (stereo not shown) [compound 54, 5-(5-bromo-2-hexyl-1-methyl-1-H-indol-3-yl)-3-methyl-5-oxo-pentanoic acid]

- pIC50 (OXE receptor [1]; IC50, inhibition of 5-oxo-ETE-induced calcium mobilization in neutrophils, 5-oxo-ETE 10 nM added 2 min after antagonist): 7.55 and ~7.52
- Further increase in antagonist potency relative to 51 and 52 (OXE receptor [1]; [9]): over 10 fold
- Effect on 5-oxo-ETE-induced calcium mobilization (OXE receptor [1]; 5-oxo-ETE 10 nM): completely blocked
- Appearance in the blood [6]: appear rapidly in the blood
- Extent of metabolism [7]: metabolized to an even lesser extent
SMILES: CCCCCCc1c(C(=O)CC(C)CC(=O)O)c2cc(Cl)ccc2n1C (racemic) [compound 53, 5-(5-Chloro-2-hexyl-1-methyl-1H-indol-3-yl)-3-methyl-5-oxo-pentanoic acid]
- Effect on calcium response to PAF (PAF): no effect
- Effect on calcium response to IL-8 (IL-8): no effect
- Effect on calcium response to LTB4 (LTB4): no effect
- Metabolism under conditions favoring β-oxidation [5]: Negligible metabolism; also recorded: no evidence for the metabolism
- Effect on calcium response to fMLP (fMLP): no effect

- Effect on 5-oxo-ETE-induced calcium mobilization (OXE receptor [1]; 5-oxo-ETE 10 nM): completely blocked
- Appearance in the blood [6]: appear rapidly in the blood
- Converted to a more polar product [7]: about 12%
- Extent of metabolism [7]: metabolized to a small extent
SMILES: CCCCCCc1cc2ccc(Cl)cc2n1C(=O)CC(C)CC(=O)O (racemic) [compound 34, 5-(6-Chloro-2-hexyl-indol-1-yl)-3-methyl-5-oxo-pentanoic acid]
- Effect on calcium response to PAF (PAF): no effect
- Effect on calcium response to IL-8 (IL-8): no effect
- Effect on calcium response to LTB4 (LTB4): no effect
- Metabolism under conditions favoring β-oxidation [5]: Negligible metabolism; also recorded: no evidence for the metabolism
- Effect on calcium response to fMLP (fMLP): no effect

SMILES: CCCCCC(=O)/C=C/C=C\C/C=C\C/C=C\CCCC(=O)O [15-oxo-ETE]
- Activation of the OXE receptor (OXE receptor [3]): do not activate the OXE receptor

SMILES: CCCCCCc1nc2ccccc2cc1C(=O)CCCC(=O)O [quinoline derivative]
- Agonist activity (calcium mobilization by the compound itself) (OXE receptor [8]): did not act as an agonist

SMILES: O=C(O)CCCC(=O)/C=C/C=C\C/C=C\C/C=C\CCCCCO [5-oxo-20-hydroxy-ETE]
- Times less potent than 5-oxo-ETE (OXE receptor [3]): 100 times

- Antagonist potency compared with 10 (OXE receptor [1]; [9]): slightly increased potency
SMILES: CCCCCCCc1cc2ccccc2n1C(=O)CCCC(=O)O [compound 11]

- Increase in antagonist potency relative to 52 (OXE receptor [1]; [9]): about 4 fold
SMILES: CCCCCCc1c(C(=O)CC(C)CC(=O)O)c2ccc(Cl)cc2n1C (stereo not shown) [compound 56, 5-(6-chloro-2-hexyl-1-methyl-1-H-indol-3-yl)-3-methyl-5-oxo-pentanoic acid]

- Increase in antagonist potency relative to 10 (OXE receptor [1]; [9]): over 10 times
SMILES: CCCCCCc1cc2ccccc2n1C(=O)CC(C)CC(=O)O (stereo not shown) [compound 27, 5-(2-hexyl-1H-indol-1-yl)-3-methyl-5-oxopentanoic acid]

- Antagonist potency compared with 27 (OXE receptor [1]; [9]): less potent than 27
- Increase in antagonist potency relative to 50 (OXE receptor [1]; [9]): about 10 times
SMILES: CCCCCCc1c(C(=O)CCCC(=O)O)c2cc(Cl)ccc2n1C [compound 51, 5-(5-chloro-2-hexyl-1-methyl-1-H-indol-3-yl)-5-oxo-pentanoic acid]

- Antagonist potency compared with 13 (OXE receptor [1]; [9]): little effect
SMILES: CCCCCCCCC/C=C\c1cc2ccccc2n1C(=O)CCCC(=O)O [compound 15, (Z)-5-oxo-5-(2-(undec-1-en-1-yl)-1H-indol-1-yl)pentanoic acid]

- Antagonist potency compared with 10 (OXE receptor [1]; [9]): reduced potency
SMILES: CCCC/C=C/c1cc2ccccc2n1C(=O)CCCC(=O)O [compound 14, 5-(2-Hex-1-enyl-indol-1-yl)-5-oxo-pentanoic acid]

- Reduction in antagonist potency relative to 10 (OXE receptor [1]; [9]): about 10 fold
SMILES: CCCCCCc1cc2ccccc2n1C(=O)CC(C)(C)CC(=O)O [compound 17, 5-(2-hexyl-1H-indol-1-yl)-3,3-dimethyl-5-oxopentanoic acid]

- Antagonist potency compared with 10 (OXE receptor [1]; [9]): relatively little effect
SMILES: CCCCCCc1cc2ccccc2n1C(=O)CC1(CC(=O)O)CC1 [compound 25, 2-(1-(2-(2-hexyl-1H-indol-1-yl)-2-oxoethyl)cyclopropyl)acetic acid]

- Antagonist potency compared with 27 (OXE receptor [1]; [9]): reduced potency by several fold
SMILES: CCCCCCc1cc2cc(Br)ccc2n1C(=O)CC(C)CC(=O)O (stereo not shown) [compound 42, 5-(5-bromo-2-hexyl-1-H-indol-1-yl)-3-methyl-5-oxo-pentanoic acid]

- Antagonist potency compared with 10 (OXE receptor [1]; [9]): slightly increased potency
SMILES: CCCCCCCCCCCc1cc2ccccc2n1C(=O)CCCC(=O)O [compound 13]

SMILES: CCCCC/C=C\C[C@H](O)/C=C/C=C\C=C\C(=O)CCCC(=O)O [5-oxo-12-HETE, 5-oxo-12S-hydroxy-6E,8Z,10E,14Z-eicosatetraenoic acid]
- Agonist activity (calcium mobilization by the compound itself) (OXE receptor [2]): Neither compound mobilized intracellular calcium; also recorded: not itself affecting intracellular calcium levels

- Antagonist potency compared with 10 (OXE receptor [1]; [9]): slightly increased potency
SMILES: CCCCCCCCc1cc2ccccc2n1C(=O)CCCC(=O)O [compound 12]

From article PMC7138454 (Journal of medicinal chemistry, 2014)
